Data taken from ChEMBL document CHEMBL1131325, “Synthesis and antiviral evaluation of certain novel pyrazinoic acid C-nucleosides” (J Med Chem, 1998).

What was measured:
[1] = system: KB; assay: Cytotoxicity for the compound was determined by the inhibition of the growing KB cells.; format: functional, cell-based; settings: Homo sapiens
In short: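 KB cell growth was measured over two population doublings. Cells were plated at 3000–5000/well, cultured overnight, then compound was added in quadruplicate at 6–8 concentrations for 48 h at 37 °C in CO₂. Cells were fixed in 95% ethanol, stained with 0.1% crystal violet, eluted with 0.1 N HCl/ethanol and read at 570 nm. IC50 came from regression vs. log concentration. The positive control was 2-acetylpyridine thiosemicarbazone.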

[2] = system: HFF; assay: Cytotoxicity for the compound was determined in uninfected stationary human foreskin fibroblasts (HFF) cells.; format: functional, cell-based
In short: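 Stationary HFF monolayers not affected by virus in the HCMV plaque assay were examined microscopically for cytotoxicity. Visual scoring was done at the time of plaque enumeration, after 10–12 days at 37 °C. IC50 came from regression against log concentration.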

[3] = system: Human betaherpesvirus 5; assay: Compound was evaluated for antiviral activity by their capacity to inhibit replication of HCMV virus; format: functional, organism-based
In short: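 Towne strain HCMV (plaque-purified isolate P₀) plaque reduction in HFF cells in 24-well dishes, ~100 pfu/cm² cell sheet. After adsorption, compound in growth medium was added at 4–8 concentrations in duplicate wells. Incubation was 10–12 days at 37 °C, then crystal violet fixation/staining and microscopic plaque counts. IC50 came from linear regression of % plaque reduction vs. log concentration. Ganciclovir served as positive control.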

[4] = system: Human alphaherpesvirus 1; assay: Compound was evaluated for the antiviral activity by their capacity to inhibit the replication of HSV-1 virus; format: functional, organism-based
In short: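 HSV-1 (KOS strain) ELISA in BSC-1 cells, 10 000 cells/well in MEM(E) + 10% calf serum, after overnight culture at 37 °C. Drug was added in quadruplicate with 100 pfu/well virus and incubated 3 days at 37 °C. Detection used HRP-conjugated rabbit anti-HSV-1 with TMB substrate, read at 450/570 nm. IC50 came from regression of % absorbance reduction vs. log concentration. Acyclovir was the positive control.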

IC50 [3] [µM]	IC50 [4] [µM]	SMILES	IC50 [1] [µM]	IC50 [2] [µM]
> 100	> 100	CCOc1nc(Cl)c(C(N)=O)nc1[C@@H]1O[C@H](CO)[C@@H](O)[C@H]1O	> 100	> 100
> 100	> 100	CCOC(=O)c1nc([C@@H]2O[C@H](CO)[C@@H](O)[C@H]2O)c(NC)nc1Cl	> 100	> 100
> 100	> 100	NC(=O)c1nc([C@@H]2O[C@H](CO)[C@@H](O)[C@H]2O)c(N)nc1Cl	> 100	> 100
	1.8	Nc1nc2c(ncn2COC(CO)CO)c(=O)[nH]1 [GANCICLOVIR]	> 100	> 100
3.2	20	CCOC(=O)c1nc([C@@H]2O[C@H](CO)[C@@H](O)[C@H]2O)c(Cl)nc1Cl	20	3.2
> 100	> 100	COc1nc(Cl)c(C(N)=O)nc1[C@@H]1O[C@H](CO)[C@@H](O)[C@H]1O	> 100	> 100
70		OC[C@H]1O[C@@H](c2ncc(Cl)nc2Cl)[C@H](O)[C@@H]1O		> 100
> 100	> 100	CCOC(=O)c1nc([C@@H]2O[C@H](CO)[C@@H](O)[C@H]2O)c(N)nc1Cl	> 100	> 100
